Laboratory results: ChEMBL document CHEMBL2384906, “Biological activity, design, synthesis and structure activity relationship of some novel derivatives of curcumin containing sulfonamides” (Eur J Med Chem, 2013)
Values after ≈ are worked out from the molar mass of the structure shown. Active and inactive are the calls of the source. No cut-off for these calls is given here.

Experiments:
Mus musculus = assay: Antiinflammatory activity in mouse assessed as inhibition of carrageenan-induced increase in paw volume at 200 mg/kg administered 1 hr prior to carrageenan challenge measured after 3 hrs relative to control; assay type: functional
Method in brief: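 Mice were fasted 2 h and placed in groups of five. Controls received saline i.p. Phenylbutazone was given at 100 mg/kg i.p., curcumin at 200 mg/kg i.p., and derivatives at 200 mg/kg. After 1 h, 0.1 mL of 1% carrageenan in saline was injected subplantar into the right hind paw. Paw volume was followed by plethysmometer for 3 h, and % inhibition was calculated as (Vc − Vt)/Vc × 100.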

HCT-116 = assay: Cytotoxicity against human HCT116 cells after 24 hrs by MTT assay; assay type: functional, cell-based
Method in brief: (§1)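 The MTT assay seeded 5 × 10⁴ cells per well and grew them 24 h in RPMI 1640 with compound at 2.5–200 µM. Medium without cells was the blank and adriamycin the positive control. MTT was added for 4 h at 37 °C, formazan was solubilised, and absorbance was read at 570 nm. IC50 is the concentration that cuts viability 50% against untreated cells.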

QG-56 = assay: Cytotoxicity against human QG56 cells after 24 hrs by MTT assay; assay type: functional, cell-based; method in brief: as §1
HeLa = assay: Cytotoxicity against human HeLa cells after 24 hrs by MTT assay; assay type: functional, cell-based; method in brief: as §1
HepG2 = assay: Cytotoxicity against human HepG2 cells after 24 hrs by MTT assay; assay type: functional, cell-based; method in brief: as §1
Trichoderma viride [1] = assay: Antifungal activity against Trichoderma viride MTCC 1107 after 48 hrs; assay type: functional; conditions: MTCC 1107, 48 h
Trichoderma viride [2] = assay: Antifungal activity against Trichoderma viride MTCC 1107 assessed as zone of inhibition at 20 uM after 48 hrs by disc diffusion method; assay type: functional; conditions: MTCC 1107, 48 h, read-out: IZ
Method in brief: (§2)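 Spores from 4-day potato dextrose agar cultures, suspended in sterile water at 1.5 × 10⁵ CFU/mL. 0.2 mL was spread on potato dextrose agar. 5 mm filter-paper discs soaked with test compound were laid on the lawn. Incubation was 48 h at 28 °C, then the inhibition zone was measured in mm. Fluconazole was the positive control and acetone the negative control.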

Trichoderma viride [3] = assay: Antifungal activity against Trichoderma viride MTCC 1107 assessed as zone of inhibition at 40 uM after 48 hrs by disc diffusion method; assay type: functional; conditions: MTCC 1107, 48 h, read-out: IZ; method in brief: as §2
Trichoderma viride [4] = assay: Antifungal activity against Trichoderma viride MTCC 1107 assessed as zone of inhibition at 80 uM after 48 hrs by disc diffusion method; assay type: functional; conditions: MTCC 1107, 48 h, read-out: IZ; method in brief: as §2
Curvularia lunata [5] = assay: Antifungal activity against Curvularia lunata MTCC 581 after 48 hrs; assay type: functional; conditions: MTCC 581, 48 h
Curvularia lunata [6] = assay: Antifungal activity against Curvularia lunata MTCC 581 assessed as zone of inhibition at 20 uM after 48 hrs by disc diffusion method; assay type: functional; conditions: MTCC 581, 48 h, read-out: IZ; method in brief: as §2
Curvularia lunata [7] = assay: Antifungal activity against Curvularia lunata MTCC 581 assessed as zone of inhibition at 40 uM after 48 hrs by disc diffusion method; assay type: functional; conditions: MTCC 581, 48 h, read-out: IZ; method in brief: as §2
Aspergillus flavus [8] = assay: Antifungal activity against Aspergillus flavus MTCC 1021 after 48 hrs; assay type: functional; conditions: MTCC 1021, 48 h
Curvularia lunata [9] = assay: Antifungal activity against Curvularia lunata MTCC 581 assessed as zone of inhibition at 80 uM after 48 hrs by disc diffusion method; assay type: functional; conditions: MTCC 581, 48 h, read-out: IZ; method in brief: as §2
Aspergillus flavus [10] = assay: Antifungal activity against Aspergillus flavus MTCC 1021 assessed as zone of inhibition at 20 uM after 48 hrs by disc diffusion method; assay type: functional; conditions: MTCC 1021, 48 h, read-out: IZ; method in brief: as §2
Aspergillus flavus [11] = assay: Antifungal activity against Aspergillus flavus MTCC 1021 assessed as zone of inhibition at 40 uM after 48 hrs by disc diffusion method; assay type: functional; conditions: MTCC 1021, 48 h, read-out: IZ; method in brief: as §2
Aspergillus flavus [12] = assay: Antifungal activity against Aspergillus flavus MTCC 1021 assessed as zone of inhibition at 80 uM after 48 hrs by disc diffusion method; assay type: functional; conditions: MTCC 1021, 48 h, read-out: IZ; method in brief: as §2
Aspergillus niger [13] = assay: Antifungal activity against Aspergillus niger MTCC 1108 after 48 hrs; assay type: functional; conditions: MTCC 1108, 48 h
Aspergillus niger [14] = assay: Antifungal activity against Aspergillus niger MTCC 1108 assessed as zone of inhibition at 20 uM after 48 hrs by disc diffusion method; assay type: functional; conditions: MTCC 1108, 48 h, read-out: IZ; method in brief: as §2
Aspergillus niger [15] = assay: Antifungal activity against Aspergillus niger MTCC 1108 assessed as zone of inhibition at 40 uM after 48 hrs by disc diffusion method; assay type: functional; conditions: MTCC 1108, 48 h, read-out: IZ; method in brief: as §2
Aspergillus niger [16] = assay: Antifungal activity against Aspergillus niger MTCC 1108 assessed as zone of inhibition at 80 uM after 48 hrs by disc diffusion method; assay type: functional; conditions: MTCC 1108, 48 h, read-out: IZ; method in brief: as §2
Escherichia coli [17] = assay: Antimicrobial activity against Escherichia coli ATCC 35218 after 24 hrs by broth micro serial dilution method; assay type: functional; conditions: ATCC 35218, 24 h
Method in brief: (§3)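 This was broth microdilution in autoclaved Mueller-Hinton broth. 150 µL of compound per well was serially diluted […], and 50 µL of test organism was added. Plates were incubated 24 h at 37 °C and optical density was read.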

Escherichia coli [18] = assay: Antimicrobial activity against Escherichia coli ATCC 35218 assessed as diameter of inhibition zone at 80 uM after 24 hrs by Kirby -Baur disc diffusion method; assay type: functional
Method in brief: (§4)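 Kirby-Bauer disc diffusion was used. Acetone stocks (160 µM) were serially doubled down to 80, 40 and 20 µM. 4 µL of each went onto 5 mm sterile paper discs, which were dried 30 min at 50 °C. Inoculum was 1.5 × 10⁸ CFU/mL diluted to 3 × 10² CFU/mL, and 50 µL was spread on Mueller-Hinton agar. After 24 h at 37 °C the inhibition-zone diameter was measured. Ciprofloxacin served as positive control.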

Pseudomonas aeruginosa [19] = assay: Antimicrobial activity against Pseudomonas aeruginosa ATCC 15499 after 24 hrs by broth micro serial dilution method; assay type: functional; conditions: ATCC 15499, 24 h; method in brief: as §3
Pseudomonas aeruginosa [20] = assay: Antimicrobial activity against Pseudomonas aeruginosa ATCC 15499 assessed as diameter of inhibition zone at 80 uM after 24 hrs by Kirby -Baur disc diffusion method; assay type: functional; method in brief: as §4
Salmonella typhi [21] = assay: Antimicrobial activity against Salmonella typhi ATCC 23564 after 24 hrs by broth micro serial dilution method; assay type: functional; conditions: Salmonella enterica subsp. enterica serovar Typhi
Salmonella typhi [22] = assay: Antimicrobial activity against Salmonella typhi ATCC 23564 assessed as diameter of inhibition zone at 80 uM after 24 hrs by Kirby -Baur disc diffusion method; assay type: functional; conditions: Salmonella enterica subsp. enterica serovar Typhi
Bacillus cereus [23] = assay: Antimicrobial activity against Bacillus cereus MTCC 7350 after 24 hrs by broth micro serial dilution method; assay type: functional; conditions: MTCC 7350, 24 h; method in brief: as §3
Bacillus cereus [24] = assay: Antimicrobial activity against Bacillus cereus MTCC 7350 assessed as diameter of inhibition zone at 20 uM after 24 hrs by Kirby -Baur disc diffusion method; assay type: functional; method in brief: as §4
Bacillus cereus [25] = assay: Antimicrobial activity against Bacillus cereus MTCC 7350 assessed as diameter of inhibition zone at 40 uM after 24 hrs by Kirby -Baur disc diffusion method; assay type: functional; method in brief: as §4
Bacillus cereus [26] = assay: Antimicrobial activity against Bacillus cereus MTCC 7350 assessed as diameter of inhibition zone at 80 uM after 24 hrs by Kirby -Baur disc diffusion method; assay type: functional; conditions: MTCC 7350, 24 h, read-out: DIZ; method in brief: as §4
Staphylococcus aureus [27] = assay: Antimicrobial activity against Staphylococcus aureus ATCC 11632 after 24 hrs by broth micro serial dilution method; assay type: functional; conditions: ATCC 11632, 24 h; method in brief: as §3
Staphylococcus aureus [28] = assay: Antimicrobial activity against Staphylococcus aureus ATCC 11632 assessed as diameter of inhibition zone at 20 uM after 24 hrs by Kirby -Baur disc diffusion method; assay type: functional; method in brief: as §4
Staphylococcus aureus [29] = assay: Antimicrobial activity against Staphylococcus aureus ATCC 11632 assessed as diameter of inhibition zone at 40 uM after 24 hrs by Kirby -Baur disc diffusion method; assay type: functional; method in brief: as §4
Staphylococcus aureus [30] = assay: Antimicrobial activity against Staphylococcus aureus ATCC 11632 assessed as diameter of inhibition zone at 80 uM after 24 hrs by Kirby -Baur disc diffusion method; assay type: functional; conditions: ATCC 11632, 24 h, read-out: DIZ; method in brief: as §4

SMILES: COc1cc(/C=C/C(=O)C(/N=N/c2ccc(S(=O)(=O)Nc3nc(C)cc(C)n3)cc2)=C(O)/C=C/c2ccc(O)c(OC)c2)ccc1O
- inhibition in vivo at 200 mg/kg (Mus musculus): 33.8%
- IC50 (HCT-116): Not Active
- IC50 (QG-56): 100 µM
- IC50 (HeLa): 50 µM
- IC50 (HepG2): > 100 µM
- MIC (Trichoderma viride [1]): 20 µM (≈ 13.2 µg/mL)
- zone of inhibition at 20 µM (Trichoderma viride [2]): 18 mm
- zone of inhibition at 40 µM (Trichoderma viride [3]): 19 mm
- zone of inhibition at 80 µM (Trichoderma viride [4]): 22 mm
- MIC (Curvularia lunata [5]): 20 µM (≈ 13.2 µg/mL)
- zone of inhibition at 20 µM (Curvularia lunata [6]): 18 mm
- zone of inhibition at 40 µM (Curvularia lunata [7]): 19 mm
- MIC (Aspergillus flavus [8]): 40 µM (≈ 26.3 µg/mL)
- zone of inhibition at 80 µM (Curvularia lunata [9]): 22 mm
- zone of inhibition at 20 µM (Aspergillus flavus [10]): 11 mm
- zone of inhibition at 40 µM (Aspergillus flavus [11]): 13 mm
- zone of inhibition at 80 µM (Aspergillus flavus [12]): 14 mm
- MIC (Aspergillus niger [13]): 40 µM (≈ 26.3 µg/mL)
- zone of inhibition at 20 µM (Aspergillus niger [14]): 9 mm
- zone of inhibition at 40 µM (Aspergillus niger [15]): 12 mm
- zone of inhibition at 80 µM (Aspergillus niger [16]): 14 mm
- MIC (Escherichia coli [17]): > 80 µM
- diameter of the inhibition zone (DIZ) (Escherichia coli [18]): inactive
- MIC (Pseudomonas aeruginosa [19]): > 80 µM
- diameter of the inhibition zone (DIZ) (Pseudomonas aeruginosa [20]): inactive
- MIC (Salmonella typhi [21]): inactive
- diameter of the inhibition zone (DIZ) (Salmonella typhi [22]): inactive
- MIC (Bacillus cereus [23]): > 80 µM
- diameter of the inhibition zone (DIZ) (Bacillus cereus [24]): inactive
- diameter of the inhibition zone (DIZ) (Bacillus cereus [25]): inactive
- zone of inhibition at 80 µM (Bacillus cereus [26]): 11 mm
- MIC (Staphylococcus aureus [27]): > 80 µM
- diameter of the inhibition zone (DIZ) (Staphylococcus aureus [28]): inactive
- diameter of the inhibition zone (DIZ) (Staphylococcus aureus [29]): inactive
- zone of inhibition at 80 µM (Staphylococcus aureus [30]): 10 mm
